Test results taken from ChEMBL document CHEMBL4350961, “Discovery of Pyrrolo[3,2- d]pyrimidin-4-one Derivatives as a New Class of Potent and Cell-Active Inhibitors of P300/CBP-Associated Factor Bromodomain” (J Med Chem, 2019).
Activity calls are given as the source filed them.

How the values were obtained:
[1] = molecular target: Mitogen-activated protein kinase kinase kinase 7 (Homo sapiens) (UniProt O43318); assay: Inhibition of human TAK1 (1 to 303 residues) using casein as substrate measured after 40 mins in presence of [gamma33P]ATP by scintillation counting method
Mitogen-activated protein kinase kinase kinase 7 (Homo sapiens), sequence (O43318 whole entry, the tested form may be a part): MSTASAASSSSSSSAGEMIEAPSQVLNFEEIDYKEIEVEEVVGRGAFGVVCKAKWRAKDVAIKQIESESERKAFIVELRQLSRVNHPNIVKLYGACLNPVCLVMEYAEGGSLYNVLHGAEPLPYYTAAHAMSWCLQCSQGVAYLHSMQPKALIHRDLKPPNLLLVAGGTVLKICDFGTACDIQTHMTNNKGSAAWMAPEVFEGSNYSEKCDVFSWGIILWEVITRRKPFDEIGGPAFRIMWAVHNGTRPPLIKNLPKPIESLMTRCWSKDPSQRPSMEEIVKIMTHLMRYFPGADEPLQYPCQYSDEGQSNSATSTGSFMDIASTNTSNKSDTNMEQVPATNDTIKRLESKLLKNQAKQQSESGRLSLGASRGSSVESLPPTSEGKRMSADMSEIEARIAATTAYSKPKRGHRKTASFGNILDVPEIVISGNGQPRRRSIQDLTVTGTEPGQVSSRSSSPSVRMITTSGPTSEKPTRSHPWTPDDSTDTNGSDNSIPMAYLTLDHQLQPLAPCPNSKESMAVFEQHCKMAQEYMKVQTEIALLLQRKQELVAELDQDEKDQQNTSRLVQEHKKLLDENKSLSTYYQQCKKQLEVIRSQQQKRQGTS

[2] = molecular target: Dual specificity tyrosine-phosphorylation-regulated kinase 3 (Homo sapiens) (UniProt O43781); assay: Inhibition of recombinant full-length human DYRK3 at 10 uM using RRRFRPASPLRGPPK as substrate measured after 40 mins in presence of [gamma33P]ATP by scintillation counting method
[3] = test system: Epidermal growth factor receptor (Homo sapiens), P00533 [L861Q]; assay: Inhibition of recombinant human EGFR L861Q mutant (696 to end residues) at 10 uM using poly(Glu, Tyr) 4:1 as substrate measured after 40 mins in presence of [gamma33P]ATP by scintillation counting method
[4] = molecular target: Bromodomain-containing protein 2 (Homo sapiens) (UniProt P25440); assay: Binding affinity to human partial length BRD2 bromodomain 1 long isoform (K71 to N194 residues) expressed in bacterial expression system at 1 uM by BROMOscan assay
Bromodomain-containing protein 2 (Homo sapiens), sequence (P25440 whole entry, looked up, the tested form may be a part, canonical isoform): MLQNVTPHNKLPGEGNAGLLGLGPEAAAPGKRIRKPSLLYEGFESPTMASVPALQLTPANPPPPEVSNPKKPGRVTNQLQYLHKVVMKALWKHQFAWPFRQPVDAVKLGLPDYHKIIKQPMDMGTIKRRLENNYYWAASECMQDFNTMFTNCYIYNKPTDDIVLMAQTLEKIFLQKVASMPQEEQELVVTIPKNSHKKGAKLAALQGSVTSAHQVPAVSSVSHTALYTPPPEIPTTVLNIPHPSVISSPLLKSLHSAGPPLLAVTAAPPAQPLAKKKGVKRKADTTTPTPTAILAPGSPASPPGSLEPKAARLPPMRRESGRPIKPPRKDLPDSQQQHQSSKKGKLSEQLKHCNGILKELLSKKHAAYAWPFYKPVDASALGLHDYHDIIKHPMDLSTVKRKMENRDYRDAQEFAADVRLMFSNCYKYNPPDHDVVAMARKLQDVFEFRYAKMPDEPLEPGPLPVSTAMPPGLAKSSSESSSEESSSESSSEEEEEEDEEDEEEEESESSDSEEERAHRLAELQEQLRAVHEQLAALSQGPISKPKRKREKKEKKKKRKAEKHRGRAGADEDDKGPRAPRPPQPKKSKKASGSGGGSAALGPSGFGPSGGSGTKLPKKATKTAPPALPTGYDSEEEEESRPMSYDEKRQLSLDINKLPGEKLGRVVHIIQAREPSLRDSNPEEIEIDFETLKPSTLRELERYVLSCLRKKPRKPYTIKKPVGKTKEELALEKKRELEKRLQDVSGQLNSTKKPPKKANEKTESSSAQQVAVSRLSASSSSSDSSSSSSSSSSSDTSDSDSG
How it was run: (§1)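 BROMOscan bromodomain cross-screen run by an outside service, compound at 1 µM against 32 recombinant bromodomains. Binding given as percent of control.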

[5] = molecular target: Dual specificity protein kinase CLK3 (Homo sapiens) (UniProt P49761); assay: Inhibition of recombinant full-length human CLK3 at 10 uM using ERMRPRKRQGSVRRRV as substrate measured after 40 mins in presence of [gamma33P]ATP by scintillation counting method
Dual specificity protein kinase CLK3 (Homo sapiens), sequence (P49761 whole entry, looked up): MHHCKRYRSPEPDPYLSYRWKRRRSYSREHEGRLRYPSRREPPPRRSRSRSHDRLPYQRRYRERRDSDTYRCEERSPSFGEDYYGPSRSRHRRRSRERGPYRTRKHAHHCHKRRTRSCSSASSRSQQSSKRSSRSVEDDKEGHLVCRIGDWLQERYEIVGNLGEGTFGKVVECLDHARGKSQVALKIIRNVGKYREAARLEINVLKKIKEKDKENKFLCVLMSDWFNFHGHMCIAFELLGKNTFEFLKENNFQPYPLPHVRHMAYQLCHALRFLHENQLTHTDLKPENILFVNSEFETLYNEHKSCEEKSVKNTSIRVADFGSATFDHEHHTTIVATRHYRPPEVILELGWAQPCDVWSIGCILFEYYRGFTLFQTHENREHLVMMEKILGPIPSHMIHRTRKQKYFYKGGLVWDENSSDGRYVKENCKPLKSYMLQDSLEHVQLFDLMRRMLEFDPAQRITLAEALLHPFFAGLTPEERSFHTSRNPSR

[6] = molecular target: Tribbles homolog 2 (Homo sapiens) (UniProt Q92519); assay: Inhibition of recombinant full-length human TRB2 at 10 uM using RRRFRPASPLRGPPK as substrate measured after 120 mins in presence of [gamma33P]ATP by scintillation counting method
[7] = molecular target: Rhodopsin kinase GRK1 (Homo sapiens) (UniProt Q15835); assay: Inhibition of recombinant full-length human GRK1 at 10 uM using KKKKERLLDDRHDSGLDSMKDEE as substrate measured after 40 mins in presence of [gamma33P]ATP by scintillation counting method
Rhodopsin kinase GRK1 (Homo sapiens), sequence (Q15835 whole entry): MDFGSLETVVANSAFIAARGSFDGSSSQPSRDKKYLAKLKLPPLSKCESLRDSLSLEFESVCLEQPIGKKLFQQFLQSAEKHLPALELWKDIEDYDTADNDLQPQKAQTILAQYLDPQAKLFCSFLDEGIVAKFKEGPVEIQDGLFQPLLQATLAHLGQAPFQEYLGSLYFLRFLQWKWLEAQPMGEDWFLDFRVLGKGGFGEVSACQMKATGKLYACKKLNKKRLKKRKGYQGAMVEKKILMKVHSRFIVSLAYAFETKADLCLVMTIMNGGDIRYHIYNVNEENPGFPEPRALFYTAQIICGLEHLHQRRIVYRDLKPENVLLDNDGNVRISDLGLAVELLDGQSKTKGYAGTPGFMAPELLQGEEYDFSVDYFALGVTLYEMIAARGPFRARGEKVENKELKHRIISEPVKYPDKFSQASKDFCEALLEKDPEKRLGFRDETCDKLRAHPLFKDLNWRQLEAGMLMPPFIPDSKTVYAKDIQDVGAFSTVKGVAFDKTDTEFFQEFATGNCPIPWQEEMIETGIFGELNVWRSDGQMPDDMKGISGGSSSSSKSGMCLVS

[8] = molecular target: Beta-adrenergic receptor kinase 1 (Homo sapiens) (UniProt P25098); assay: Inhibition of recombinant full-length human GRK2 at 10 uM using casein as substrate measured after 40 mins in presence of [gamma33P]ATP by scintillation counting method
[9] = test system: Proto-oncogene tyrosine-protein kinase receptor Ret (Homo sapiens), P07949 [V804M]; assay: Inhibition of human Ret V804M mutant (658 to end residues) using KKKVSRSGLYRSPSMPENLNRPR as substrate measured after 40 mins in presence of [gamma33P]ATP by scintillation counting method
How it was run: (§2)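 Kinase panel of 422 kinases screened by Eurofins KinaseProfiler at a single test-compound concentration of 10 µM.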

[10] = molecular target: Transcription intermediary factor 1-alpha (Homo sapiens) (UniProt O15164); assay: Binding affinity to human partial length TRIM24 (P790 to P977 residues) expressed in bacterial expression system at 1 uM by BROMOscan assay; how it was run: as §1
[11] = test system: Calcium/calmodulin-dependent protein kinase kinase 2 (Homo sapiens), Q96RR4 [T85S]; assay: Inhibition of recombinant full-length human CAMKk2 T85S mutant at 10 uM using calmodulin as substrate measured after 40 mins in presence of [gamma33P]ATP by scintillation counting method
Calcium/calmodulin-dependent protein kinase kinase 2 (Homo sapiens), Q96RR4 [T85S], sequence (Q96RR4 whole entry T85S, the tested form may be a part): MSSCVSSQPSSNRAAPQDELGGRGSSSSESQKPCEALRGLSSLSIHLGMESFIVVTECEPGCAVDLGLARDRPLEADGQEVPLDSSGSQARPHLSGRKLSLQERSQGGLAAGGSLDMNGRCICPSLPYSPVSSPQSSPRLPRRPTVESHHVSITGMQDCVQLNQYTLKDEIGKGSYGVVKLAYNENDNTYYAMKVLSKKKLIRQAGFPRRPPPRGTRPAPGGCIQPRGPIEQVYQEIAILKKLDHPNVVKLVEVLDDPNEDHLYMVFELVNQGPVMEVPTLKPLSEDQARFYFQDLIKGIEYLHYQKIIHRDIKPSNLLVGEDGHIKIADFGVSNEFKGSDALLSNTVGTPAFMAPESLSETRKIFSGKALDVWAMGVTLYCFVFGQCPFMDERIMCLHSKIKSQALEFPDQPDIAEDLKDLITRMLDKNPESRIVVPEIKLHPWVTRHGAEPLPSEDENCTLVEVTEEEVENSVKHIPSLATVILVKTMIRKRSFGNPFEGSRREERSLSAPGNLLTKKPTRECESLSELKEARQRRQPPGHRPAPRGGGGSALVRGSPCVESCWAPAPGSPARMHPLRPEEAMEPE

[12] = molecular target: Receptor-interacting serine/threonine-protein kinase 1 (Homo sapiens) (UniProt Q13546); assay: Inhibition of human RIPK1 (8 to 322 residues) using myelin basic protein as substrate measured after 120 mins in presence of [gamma33P]ATP by scintillation counting method; how it was run: as §2
[13] = molecular target: Serine/threonine-protein kinase Chk2 (Homo sapiens) (UniProt O96017); assay: Inhibition of recombinant human CHK2 (5 to end residues) at 10 uM using KKKVSRSGLYRSPSMPENLNRPR as substrate measured after 40 mins in presence of [gamma33P]ATP by scintillation counting method
[14] = test system: Serine/threonine-protein kinase Chk2 (Homo sapiens), O96017 [I157T]; assay: Inhibition of recombinant human CHK2 I157T mutant (5 to end residues) at 10 uM using KKKVSRSGLYRSPSMPENLNRPR as substrate measured after 40 mins in presence of [gamma33P]ATP by scintillation counting method
Homo sapiens = organism: Homo sapiens; assay: Inhibition of human Ros V2262A mutant (1883 to end residues) using KKKSPGEYVNIEFG as substrate measured after 40 mins in presence of [gamma33P]ATP by scintillation counting method; how it was run: as §2
[15] = molecular target: Mitogen-activated protein kinase 14 (Homo sapiens) (UniProt Q16539); assay: Inhibition of recombinant full-length human SAPK2a at 10 uM using myelin basic protein as substrate measured after 40 mins in presence of [gamma33P]ATP by scintillation counting method
Mitogen-activated protein kinase 14 (Homo sapiens), sequence (Q16539 whole entry): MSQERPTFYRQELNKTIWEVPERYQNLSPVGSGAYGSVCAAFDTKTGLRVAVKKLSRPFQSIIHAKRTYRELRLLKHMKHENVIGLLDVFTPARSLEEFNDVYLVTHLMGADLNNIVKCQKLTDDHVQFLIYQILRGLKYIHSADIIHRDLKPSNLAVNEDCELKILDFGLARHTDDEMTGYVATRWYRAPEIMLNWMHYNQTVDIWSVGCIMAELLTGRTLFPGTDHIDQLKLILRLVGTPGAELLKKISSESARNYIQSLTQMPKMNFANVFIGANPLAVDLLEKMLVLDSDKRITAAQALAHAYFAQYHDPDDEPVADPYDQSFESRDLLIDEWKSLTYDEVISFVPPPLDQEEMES

[16] = test system: Mitogen-activated protein kinase 14 (Homo sapiens), Q16539 [T106M]; assay: Inhibition of recombinant full-length human SAPK2a T106M mutant at 10 uM using myelin basic protein as substrate measured after 40 mins in presence of [gamma33P]ATP by scintillation counting method
Mitogen-activated protein kinase 14 (Homo sapiens), Q16539 [T106M], sequence (Q16539 whole entry T106M): as the sequence (Q16539 whole entry) above, with T106M counted along it

[17] = molecular target: Proto-oncogene tyrosine-protein kinase Src (Homo sapiens) (UniProt P12931); assay: Inhibition of recombinant full-length human SRC at 10 uM using Cdc2 peptide as substrate measured after 40 mins in presence of [gamma33P]ATP by scintillation counting method
[18] = molecular target: Protein kinase C alpha type (Homo sapiens) (UniProt P17252); assay: Inhibition of recombinant full-length human PKCalpha at 10 uM using histone H1 as substrate measured after 40 mins in presence of [gamma33P]ATP by scintillation counting method
[19] = molecular target: Serine/threonine-protein kinase Sgk3 (Homo sapiens) (UniProt Q96BR1); assay: Inhibition of human SGK3 (119 to end residues) using GRPRTSSFAEGKK as substrate measured after 40 mins in presence of [gamma33P]ATP by scintillation counting method; how it was run: as §2
Serine/threonine-protein kinase Sgk3 (Homo sapiens), sequence (Q96BR1 whole entry): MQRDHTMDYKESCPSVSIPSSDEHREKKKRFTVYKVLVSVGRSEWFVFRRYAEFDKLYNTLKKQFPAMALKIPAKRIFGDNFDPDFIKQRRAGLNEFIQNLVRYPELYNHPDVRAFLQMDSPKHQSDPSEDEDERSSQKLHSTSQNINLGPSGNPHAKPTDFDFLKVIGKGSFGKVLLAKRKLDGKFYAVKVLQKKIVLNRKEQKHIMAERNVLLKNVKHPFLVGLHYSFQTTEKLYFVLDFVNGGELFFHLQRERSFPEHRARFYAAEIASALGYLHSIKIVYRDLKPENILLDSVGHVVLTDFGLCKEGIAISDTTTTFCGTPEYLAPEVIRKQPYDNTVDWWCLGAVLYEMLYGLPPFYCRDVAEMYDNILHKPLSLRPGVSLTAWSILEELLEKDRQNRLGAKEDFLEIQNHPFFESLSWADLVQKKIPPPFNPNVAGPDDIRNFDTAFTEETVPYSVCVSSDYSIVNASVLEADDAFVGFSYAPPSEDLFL

[20] = molecular target: Mitogen-activated protein kinase 1 (Homo sapiens) (UniProt P28482); assay: Inhibition of recombinant full-length human MAPK1 at 10 uM using myelin basic protein as substrate measured after 40 mins in presence of [gamma33P]ATP by scintillation counting method
[21] = molecular target: Calcium/calmodulin-dependent protein kinase type II subunit alpha (Homo sapiens) (UniProt Q9UQM7); assay: Inhibition of recombinant full-length human CaMK2alpha at 10 uM using calmodulin as substrate measured after 40 mins in presence of [gamma33P]ATP by scintillation counting method
[22] = molecular target: Ephrin type-A receptor 7 (Homo sapiens) (UniProt Q15375); assay: Inhibition of recombinant human EphA7 (613 to 909 residues) at 10 uM using KTFCGTPEYLAPEVRREPRILSEEEQEMFRDFDYIADWC as substrate measured after 40 mins in presence of [gamma33P]ATP by scintillation counting method
Ephrin type-A receptor 7 (Homo sapiens), sequence (Q15375 28-998 limits assumed): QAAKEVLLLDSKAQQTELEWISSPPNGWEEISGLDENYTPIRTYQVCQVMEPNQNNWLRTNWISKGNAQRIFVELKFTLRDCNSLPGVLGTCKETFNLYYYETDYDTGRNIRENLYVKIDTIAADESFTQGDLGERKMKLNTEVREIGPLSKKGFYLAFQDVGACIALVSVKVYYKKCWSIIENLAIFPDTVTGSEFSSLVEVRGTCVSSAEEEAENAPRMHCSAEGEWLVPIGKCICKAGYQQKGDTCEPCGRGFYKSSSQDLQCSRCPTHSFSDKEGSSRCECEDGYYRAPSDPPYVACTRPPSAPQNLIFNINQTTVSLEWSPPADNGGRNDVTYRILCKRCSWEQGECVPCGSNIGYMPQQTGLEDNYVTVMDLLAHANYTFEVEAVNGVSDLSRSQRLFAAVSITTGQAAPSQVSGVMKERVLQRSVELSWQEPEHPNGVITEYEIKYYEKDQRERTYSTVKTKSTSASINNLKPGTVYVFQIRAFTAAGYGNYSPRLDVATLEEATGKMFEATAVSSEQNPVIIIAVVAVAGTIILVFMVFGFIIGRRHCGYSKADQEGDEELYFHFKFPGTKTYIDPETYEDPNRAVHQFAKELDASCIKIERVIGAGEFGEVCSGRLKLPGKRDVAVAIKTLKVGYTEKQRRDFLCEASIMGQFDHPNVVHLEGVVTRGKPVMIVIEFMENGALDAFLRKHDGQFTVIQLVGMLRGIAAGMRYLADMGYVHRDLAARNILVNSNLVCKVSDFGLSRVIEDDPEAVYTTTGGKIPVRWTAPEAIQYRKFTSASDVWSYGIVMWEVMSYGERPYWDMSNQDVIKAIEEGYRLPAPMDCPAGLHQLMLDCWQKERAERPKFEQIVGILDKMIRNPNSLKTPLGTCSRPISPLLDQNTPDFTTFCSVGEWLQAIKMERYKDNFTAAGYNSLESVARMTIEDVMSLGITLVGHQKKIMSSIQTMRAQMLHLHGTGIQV

CN1C[C@H](Nc2nc3cc[nH]c3c(=O)n2C)C[C@H](c2ccc3c(c2)OCCO3)C1
inactive: inhibition [1] | inhibition [2] | inhibition [3] | Activity [4] | inhibition [5] | inhibition [6] | inhibition [7] | inhibition [8] | inhibition [9] | Activity [10] | inhibition [11] | inhibition [12] | inhibition [13] | inhibition [14] | inhibition (Homo sapiens) | inhibition [15] | inhibition [16] | inhibition [17] | inhibition [18] | inhibition [19] | inhibition [20] | inhibition [21] | inhibition [22]
